Measured values from ChEMBL document CHEMBL1139903, “Formation of an enolate intermediate is required for the reaction catalyzed by 3-hydroxyacyl-CoA dehydrogenase” (Bioorg Med Chem Lett, 2007).

How the values were obtained:
[1] = organism: Rattus norvegicus; assay: Activity of rat 3-hydroxyacyl-CoA dehydrogenase S137A mutant
In short: (§1)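 Rat liver HAD enzymes (wild-type, Asn208Ala, Ser137Ala) were incubated with 3-hydroxyacyl-CoA substrates or fluorinated analogs and NAD⁺ cofactor, so the forward reaction oxidizes the 3-hydroxyl to a keto group while NAD⁺ is reduced to NADH. Kinetic studies derived parameters including Vmax.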

[2] = organism: Rattus norvegicus; assay: Activity of rat 3-hydroxyacyl-CoA dehydrogenase N208A mutant; in short: as §1
[3] = substrate: CCC/C=C/C(O)C(F)C(=O)SCCNC(=O)CCNC(=O)[C@H](O)C(C)(C)COP(=O)(O)OP(=O)(O)OC[C@H]1O[C@@H](n2cnc3c(N)ncnc32)[C@H](O)[C@@H]1OP(=O)(O)O; assay: (§2) Activity of rat 3-hydroxyacyl-CoA dehydrogenase; in short: as §1
[4] = substrate: CCCCCC(O)C(F)C(=O)SCCNC(=O)CCNC(=O)[C@H](O)C(C)(C)COP(=O)(O)OP(=O)(O)OC[C@H]1O[C@@H](n2cnc3c(N)ncnc32)[C@H](O)[C@@H]1OP(=O)(O)O; assay: as §2; in short: as §1
[5] = substrate: CCCCCC(O)CC(=O)SCCNC(=O)CCNC(=O)[C@H](O)C(C)(C)COP(=O)(O)OP(=O)(O)OC[C@H]1O[C@@H](n2cnc3c(N)ncnc32)[C@H](O)[C@@H]1OP(=O)(O)O; assay: as §2; in short: as §1
[6] = substrate: CCC/C=C/C(O)CC(=O)SCCNC(=O)CCNC(=O)[C@H](O)C(C)(C)COP(=O)(O)OP(=O)(O)OC[C@H]1O[C@@H](n2cnc3c(N)ncnc32)[C@H](O)[C@@H]1OP(=O)(O)O; assay: as §2; in short: as §1

Km [1] [µM] | Vmax [1] [µmol/min/mg] | Km [2] [µM] | Vmax [2] [µmol/min/mg] | Molecule | Km [3] [µM] | Vmax [3] [µmol/min/mg] | Km [4] [µM] | Km [5] [µM] | Vmax [5] [µmol/min/mg] | Km [6] [µM] | Vmax [6] [µmol/min/mg]
55.7 | 0.17 | 44.9 | 0.1 | CCC/C=C/C(O)C(F)C(=O)SCCNC(=O)CCNC(=O)[C@H](O)C(C)(C)COP(=O)(O)OP(=O)(O)OC[C@H]1O[C@@H](n2cnc3c(N)ncnc32)[C@H](O)[C@@H]1OP(=O)(O)O (some centres not stated) | – | – | – | – | – | – | –
53.2 | 0.46 | 49.6 | 1.08 | CCC/C=C/C(O)CC(=O)SCCNC(=O)CCNC(=O)[C@H](O)C(C)(C)COP(=O)(O)OP(=O)(O)OC[C@H]1O[C@@H](n2cnc3c(N)ncnc32)[C@H](O)[C@@H]1OP(=O)(O)O (some centres not stated) | – | – | – | – | – | – | –
– | – | 46.8 | 0.28 | CCCCCC(O)CC(=O)SCCNC(=O)CCNC(=O)[C@H](O)C(C)(C)COP(=O)(O)OP(=O)(O)OC[C@H]1O[C@@H](n2cnc3c(N)ncnc32)[C@H](O)[C@@H]1OP(=O)(O)O (some centres not stated) | – | – | – | – | – | – | –
– | – | – | – | Peroxisomal multifunctional enzyme type 2 (Rattus norvegicus), P97852 (protein) MASPLRFDGRVVLVTGAGGGLGRAYALAFAERGALVVVNDLGGDFKGVGKGSSAADKVVEEIRRRGGKAVANYDSVEAGEKLVKTALDTFGRIDVVVNNAGILRDRSFSRISDEDWDIIQRVHLRGSFQVTRAAWDHMKKQNYGRIIMTASASGIYGNFGQANYSAAKLGLLGLANTLVIEGRKNNIHCNTIAPNAGSRMTETVMPEDLVEALKPEYVAPLVLWLCHESCEENGGLFEVGAGWIGKLRWERTLGAIVRKRNQPMTPEAVRDNWVKICDFSNASKPKSIQESTGGIIEVLHKIDSEGISQNHTGQVASADASGFAGVVGHKLPSFSSSYTELQCIMYALGVGASVKNPKDLKFVYEGSADFSCLPTFGVIVAQKSLMSGGLAEVPGLSINFAKVLHGEQYLELYKPLPRSGELKCEAVIADILDKGSGIVIVMDVYSYSGKELICYNQFSVFVVGSGGFGGKRTSEKLKAAVAVPSRPPDAVLRDTTSLNQAALYRLSGDSNPLHIDPSFASIAGFEKPILHGLCTFGFSARHVLQQFADNDVSRFKAIKVRFAKPVYPGQTLQTEMWKEGNRIHFQTKVQETGDIVISNAYVDLVPTSGVSAQTPSEGGALQSALVFGEIGRRLKDVGREVVKKVNAVFEWHITKNGNVAAKWTIDLKNGSGEVYQGPAKGSADTTITISDEDFMEVVLGKLNPQNAFFSGRLKARGNIMLSQKLQMILKDYAKL | 46.8 | 11.7 | 69.3 | 34.6 | 10.5 | 20 | 21.8
